Reference: ChEMBL document CHEMBL4184223 (Bioorg Med Chem Lett, 2018)
The source made the active and inactive calls. The rule behind the calls is not given here.

Assays:
BV-2 (Mus musculus) [1] = assay: Antiinflammatory activity in mouse BV-2 cells assessed as inhibition of LPS-induced TNF-alpha production pre-incubated for 1 hr before LPS stimulation for 23 hrs by ELISA method
BV-2 (Mus musculus) [2] = assay: Antiinflammatory activity in mouse BV-2 cells assessed as inhibition of LPS-induced TNF-alpha production at 10 to 1000 nM pre-incubated for 1 hr before LPS stimulation for 23 hrs by ELISA method
Cortical neurone [3] = assay: Toxicity in CD1 mouse primary cortical neurons assessed as effect on cell viability at 0.01 to 1 uM incubated for 24 hrs by CCK8 assay; type: cell-based
Outline: (§1)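 Primary cortical neuron cultures were given compound alone across a concentration range, without Aβ. Cell viability was measured by CCK8 and expressed as percent reduction in viable cells. Data are mean ± SD of three independent experiments.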

[4] = Toxicity in African green monkey CV1 cells assessed as effect on cell viability incubated for 24 hrs by CCK8 assay
Cortical neurone [5] = assay: Neuroprotective activity against amyloid beta (1 to 42) peptide-induced cytotoxicty in CD1 mouse primary cortical neurons assessed as increase in cell viability at 1 to 10 nM pre-incubated for 1 hr before amyloid beta (1 to 42) addition and measured after 24 hrs by CCK8 assay; type: functional, cell-based
BV-2 (Mus musculus) [6] = assay: Antiinflammatory activity in mouse BV-2 cells assessed as inhibition of LPS-induced TNF-alpha production at 20 nM pre-incubated for 1 hr before LPS stimulation for 23 hrs by ELISA method
Cortical neurone [7] = assay: Neuroprotective activity against amyloid beta (1 to 42) peptide-induced cytotoxicty in CD1 mouse primary cortical neurons assessed as increase in cell viability at 0.01 to 1 nM pre-incubated for 1 hr before amyloid beta (1 to 42) addition and measured after 24 hrs by CCK8 assay; type: functional
Cortical neurone [8] = assay: Toxicity in CD1 mouse primary cortical neurons assessed as effect on cell viability at =< 10 nM incubated for 24 hrs by CCK8 assay; type: cell-based
Outline: as §1

BV-2 (Mus musculus) [9] = assay: Antiinflammatory activity in mouse BV-2 cells assessed as inhibition of LPS-induced TNF-alpha production at 10 nM pre-incubated for 1 hr before LPS stimulation for 23 hrs by ELISA method
Cortical neurone [10] = assay: Neuroprotective activity against amyloid beta (1 to 42) peptide-induced cytotoxicty in CD1 mouse primary cortical neurons assessed as increase in cell viability at 0.01 nM pre-incubated for 1 hr before amyloid beta (1 to 42) addition and measured after 24 hrs by CCK8 assay; type: functional
[11] = Toxicity in CD1 mouse primary cortical neurons assessed as effect on cell viability at 25 nM incubated for 24 hrs by CCK8 assay; type: cell-based, Cortical neurone; conditions: read-out: Activity
Outline: (§2)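 Primary cortical neuron cultures were exposed to compound alone at the stated concentration. Viability was measured by CCK8 and expressed as the percentage reduction in viable cells.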

[12] = Toxicity in CD1 mouse primary cortical neurons assessed as effect on cell viability at 50 nM incubated for 24 hrs by CCK8 assay; type: cell-based, Cortical neurone; conditions: read-out: Activity
Outline: as §2

[13] = Stability in neurobasal cell culture medium supplemented with B-27 and N2 assessed as compound hydrolysis by LC-HR MS method; type: physicochemical; conditions: read-out: Drug degradation
Outline: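 Compound was incubated in neurobasal culture medium containing B-27 and N2 at 37 °C for 24 h, with no enzyme present. The remaining compound concentration was then quantified by LC-HRMS.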

[14] = Toxicity in CD1 mouse primary cortical neurons assessed as effect on cell viability at 100 nM incubated for 24 hrs by CCK8 assay; type: cell-based, Cortical neurone; conditions: read-out: Activity
Outline: as §2

Cortical neurone [15] = assay: Neuroprotective activity against amyloid beta (1 to 42) peptide-induced cytotoxicty in CD1 mouse primary cortical neurons assessed as increase in cell viability at 0.1 to 10 uM pre-incubated for 1 hr before amyloid beta (1 to 42) addition and measured after 24 hrs by CCK8 assay; type: functional, cell-based
Cortical neurone [16] = assay: Neuroprotective activity against amyloid beta (1 to 42) peptide-induced cytotoxicty in CD1 mouse primary cortical neurons assessed as increase in cell viability at 100 to 1000 nM pre-incubated for 1 hr before amyloid beta (1 to 42) addition and measured after 24 hrs by CCK8 assay; type: functional, cell-based
Cortical neurone [17] = assay: Toxicity in CD1 mouse primary cortical neurons assessed as effect on cell viability at 1000 nM incubated for 24 hrs by CCK8 assay; type: cell-based; conditions: 1 µM
Outline: as §1

Row | Structure (SMILES) | Activity (BV-2 (Mus musculus) [1]) | Activity (Cortical neurone [3]) | Activity [4] | Activity (Cortical neurone [7]) | Activity (Cortical neurone [15]) | further results
1 | CC(C)C1=C[C@@H]2O[C@@]23[C@@]2(C)CCC4=C(COC4=O)[C@@H]2C[C@@H]2O[C@@]23C1=O | Dose-dependent effect | Non-Toxic | Non-Toxic |  |  | Activity (BV-2 (Mus musculus) [2]): inactive; Activity (Cortical neurone [5]): Active
2 | CC(C)[C@]12O[C@H]1[C@@H]1O[C@]13[C@]1(O[C@H]1C[C@H]1C4=C(CC[C@@]13C)C(=O)OC4)[C@H]2F | Dose-dependent effect |  | Non-Toxic | inactive |  | inhibition at 0.02 µM (BV-2 (Mus musculus) [6]): 100%
3 | CC(C)[C@]12O[C@H]1[C@@H]1O[C@]13[C@]1(O[C@H]1C[C@H]1C4=C(CC[C@@]13C)C(=O)OC4)[C@@H]2OC(=O)NC12CC3CC(C)(CC(C)(C3)C1)C2 | Dose-dependent effect |  | Non-Toxic | Dose-dependent effect |  | Activity (Cortical neurone [8]): Non-Toxic; inhibition at 0.01 µM (BV-2 (Mus musculus) [9]): 100%; Activity (Cortical neurone [10]): 100%; viability at 24 h, 0.025 µM [11]: 7.7%; viability at 24 h, 0.05 µM [12]: 32.8%; degraded [13]: 13%; viability at 24 h, 0.1 µM [14]: 73.5%
4 | CC(C)[C@]1(O)[C@H](F)[C@@H]2O[C@]23[C@]2(O[C@H]2C[C@H]2C4=C(CC[C@@]23C)C(=O)OC4)[C@@H]1O |  | Non-Toxic |  |  | Active | 
5 | CC(C)[C@]1(O)[C@H](O)[C@@H]2O[C@]23[C@]2(O[C@H]2C[C@H]2C4=C(CC[C@@]23C)C(=O)OC4)[C@@H]1O |  | Non-Toxic |  |  | Active | 
6 | CC(C)[C@]12O[C@H]1[C@@H]1O[C@]13[C@]1(O[C@H]1C[C@H]1C4=C(CC[C@@]13C)C(=O)OC4)[C@@H]2OC(=O)NC(C)(C)C |  |  |  |  |  | Activity (Cortical neurone [16]): inactive; Activity (Cortical neurone [17]): Toxic
7 | CC(C)[C@]12O[C@H]1[C@@H]1O[C@@]13[C@@]1(C)CCC4=C(COC4=O)[C@@H]1CC[C@@]3(O)[C@@H]2O |  | Non-Toxic | Non-Toxic |  |  | Activity (Cortical neurone [5]): Active
8 | CC(C)[C@]12O[C@H]1[C@@H]1O[C@]13[C@]1(O[C@H]1C[C@H]1C4=C(CC[C@@]13C)C(=O)OC4)[C@@H]2O [TRIPTOLIDE] | Dose-dependent effect |  |  | 100% |  | Activity (Cortical neurone [10]): 100%; viability at 24 h, 0.025 µM [11]: 27.2%; viability at 24 h, 0.05 µM [12]: 62.8%; degraded [13]: 13%; viability at 24 h, 0.1 µM [14]: 76.5%
9 | CC(C)[C@]12O[C@H]1[C@@H]1O[C@@]13[C@@]1(C)CCC4=C(COC4=O)[C@@H]1C[C@@H]1O[C@@]13C2=O [TRIPTONIDE] |  |  | Non-Toxic |  | inactive | inhibition at 0.02 µM (BV-2 (Mus musculus) [6]): 100%
